Where “and” joins values, the source holds several entries; their conditions need not be identical. Identical values can stand only once.
System: Fibroblast
Assay: Multiplex assay against human fibroblast
Assay type: toxicity, cell-based
Procedure, shortened: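 Live cells carried four stains from seeding: Hoechst33342, BioTracker Green Microtubule Cytoskeleton Dye, MitoTracker Red and Annexin V Alexa Fluor 680. They were imaged on a CQ1 microscope at 37°C and 5% CO2 after compound addition. Using CellPathfinder machine-learning gating, cells were split into Hoechst high-intensity objects or normal cells, normal cells into healthy, pyknosed or fragmented nuclei, and pyknosed cells into mitotic or apoptotic; tubulin, mitochondrial-mass and membrane-permeability phenotypes are per cents of healthy-nucleus cells.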

[1] = 12 h, 1 µM, compound concentration 1 uM
[2] = 12 h, 10 µM, compound concentration 10 uM
[3] = 24 h, 1 µM, compound concentration 1 uM
[4] = 24 h, 10 µM, compound concentration 10 uM
[5] = 48 h, 1 µM, compound concentration 1 uM
[6] = 48 h, 10 µM, compound concentration 10 uM

O=C(Nc1ccccc1Br)N[C@@H]1CCN(c2ccc(C(F)(F)F)cn2)C1 [SB-705498]
Population Apoptotic (%) [1]: 20% and 15.79% | Population Healthy Nuclei (%) [1]: 43.71% and 74.07% | Population Hoechst High Intensity Objects (%) [1]: 0% | Population Membrane Permeable-Phenotype (%) [1]: 3.03% and 0% | Population Mitochondria Different-Phenotype (%) [1]: 12.12% and 8.57% | Population Mitotic Cells (%) [1]: 80% and 84.21% | Population Normal (%) [1]: 100% | Population Pyknosed Nuclei (%) [1]: 29.8% and 20.11% | Population Tubulin-Different-Phenotype (%) [1]: 33.33% and 14.29% | Total Cell Count [1]: 151 and 189 | Population Apoptotic (%) [2]: 10.94% and 22.22% | Population Fragmented Nuclei (%) [2]: 10.95% and 8.47% | Population Healthy Nuclei (%) [2]: 57.21% and 76.27% | Population Hoechst High Intensity Objects (%) [2]: 0% | Population Membrane Permeable-Phenotype (%) [2]: 3.48% and 7.41% | Population Mitochondria Different-Phenotype (%) [2]: 15.65% and 15.56% | Population Mitotic Cells (%) [2]: 89.06% and 77.78% | Population Normal (%) [2]: 100% | Population Pyknosed Nuclei (%) [2]: 31.84% and 15.25% | Population Tubulin-Different-Phenotype (%) [2]: 15.65% and 42.22% | Total Cell Count [2]: 201 and 177 | Population Apoptotic (%) [3]: 15.62% and 20% | Population Healthy Nuclei (%) [3]: 57.14% and 83% | Population Hoechst High Intensity Objects (%) [3]: 0% | Population Membrane Permeable-Phenotype (%) [3]: 3.12% and 1.81% | Population Mitochondria Different-Phenotype (%) [3]: 11.46% and 8.43% | Population Mitotic Cells (%) [3]: 84.38% and 80% | Population Normal (%) [3]: 100% | Population Pyknosed Nuclei (%) [3]: 19.05% and 12.5% | Population Tubulin-Different-Phenotype (%) [3]: 30.21% and 13.86% | Total Cell Count [3]: 168 and 200 | Population Apoptotic (%) [4]: 18.03% and 12% | Population Fragmented Nuclei (%) [4]: 9.01% and 6.59% | Population Healthy Nuclei (%) [4]: 64.81% and 78.44% | Population Hoechst High Intensity Objects (%) [4]: 0% | Population Membrane Permeable-Phenotype (%) [4]: 5.3% and 5.34% | Population Mitochondria Different-Phenotype (%) [4]: 9.93% and 20.61% | Population Mitotic Cells (%) [4]: 81.97% and 88% | Population Normal (%) [4]: 100% | Population Pyknosed Nuclei (%) [4]: 26.18% and 14.97% | Population Tubulin-Different-Phenotype (%) [4]: 29.8% and 41.98% | Total Cell Count [4]: 233 and 167 | Population Apoptotic (%) [5]: 25% and 18.18% | Population Fragmented Nuclei (%) [5]: 16.97% and 7.55% | Population Healthy Nuclei (%) [5]: 73.33% and 87.26% | Population Hoechst High Intensity Objects (%) [5]: 0% | Population Membrane Permeable-Phenotype (%) [5]: 3.31% and 0.54% | Population Mitochondria Different-Phenotype (%) [5]: 12.4% and 3.24% | Population Mitotic Cells (%) [5]: 75% and 81.82% | Population Normal (%) [5]: 100% | Population Pyknosed Nuclei (%) [5]: 9.7% and 5.19% | Population Tubulin-Different-Phenotype (%) [5]: 12.4% and 13.51% | Total Cell Count [5]: 165 and 212 | Population Apoptotic (%) [6]: 31.25% and 21.43% | Population Fragmented Nuclei (%) [6]: 9.02% and 8.28% | Population Healthy Nuclei (%) [6]: 84.43% and 83.43% | Population Hoechst High Intensity Objects (%) [6]: 0% | Population Membrane Permeable-Phenotype (%) [6]: 1.46% and 9.93% | Population Mitochondria Different-Phenotype (%) [6]: 12.62% and 5.67% | Population Mitotic Cells (%) [6]: 68.75% and 78.57% | Population Normal (%) [6]: 100% | Population Pyknosed Nuclei (%) [6]: 6.56% and 8.28% | Population Tubulin-Different-Phenotype (%) [6]: 17.48% and 42.55% | Total Cell Count [6]: 244 and 169

CCCC(CCC)C(=O)O [VALPROIC ACID]
Population Apoptotic (%) [1]: 42% and 57% | Population Fragmented Nuclei (%) [1]: 13% and 20% | Population Healthy Nuclei (%) [1]: 65% and 47% | Population Hoechst High Intensity Objects (%) [1]: 3% and 8% | Population Membrane Permeable-Phenotype (%) [1]: 2% and 10% | Population Mitotic Cells (%) [1]: 57% and 42% | Population Normal (%) [1]: 96% and 91% | Population Pyknosed Nuclei (%) [1]: 21% and 31% | Population Tubulin-Different-Phenotype (%) [1]: 27% and 49% | Population Apoptotic (%) [2]: 30% and 43% | Population Fragmented Nuclei (%) [2]: 29% and 16% | Population Healthy Nuclei (%) [2]: 60% and 53% | Population Hoechst High Intensity Objects (%) [2]: 4% and 2% | Population Membrane Permeable-Phenotype (%) [2]: 1% and 4% | Population Mitochondria Different-Phenotype (%) [2]: 3% and 8% | Population Mitotic Cells (%) [2]: 70% and 56% | Population Normal (%) [2]: 95% and 97% | Population Tubulin-Different-Phenotype (%) [2]: 16% and 41% | Population Apoptotic (%) [3]: 42% and 48% | Population Fragmented Nuclei (%) [3]: 11% and 22% | Population Healthy Nuclei (%) [3]: 69% and 53% | Population Hoechst High Intensity Objects (%) [3]: 5% and 7% | Population Membrane Permeable-Phenotype (%) [3]: 1% and 3% | Population Mitochondria Different-Phenotype (%) [3]: 2% and 7% | Population Mitotic Cells (%) [3]: 57% and 51% | Population Normal (%) [3]: 95% and 92% | Population Pyknosed Nuclei (%) [3]: 19% and 24% | Population Tubulin-Different-Phenotype (%) [3]: 22% and 54% | Population Apoptotic (%) [4]: 50% and 38% | Population Fragmented Nuclei (%) [4]: 27% and 30% | Population Healthy Nuclei (%) [4]: 66% and 46% | Population Hoechst High Intensity Objects (%) [4]: 6% and 3% | Population Membrane Permeable-Phenotype (%) [4]: 0% and 5% | Population Mitochondria Different-Phenotype (%) [4]: 1% and 4% | Population Mitotic Cells (%) [4]: 50% and 61% | Population Normal (%) [4]: 93% and 96% | Population Tubulin-Different-Phenotype (%) [4]: 21% and 41% | Population Apoptotic (%) [5]: 55% and 48% | Population Fragmented Nuclei (%) [5]: 18% and 36% | Population Healthy Nuclei (%) [5]: 66% and 44% | Population Hoechst High Intensity Objects (%) [5]: 7% | Population Membrane Permeable-Phenotype (%) [5]: 0% and 4% | Population Mitochondria Different-Phenotype (%) [5]: 1% and 7% | Population Mitotic Cells (%) [5]: 44% and 51% | Population Normal (%) [5]: 92% | Population Pyknosed Nuclei (%) [5]: 14% and 19% | Population Tubulin-Different-Phenotype (%) [5]: 19% and 55% | Population Apoptotic (%) [6]: 60% | Population Fragmented Nuclei (%) [6]: 30% and 33% | Population Healthy Nuclei (%) [6]: 60% and 51% | Population Hoechst High Intensity Objects (%) [6]: 1% and 5% | Population Membrane Permeable-Phenotype (%) [6]: 0% and 6% | Population Mitochondria Different-Phenotype (%) [6]: 1% and 5% | Population Mitotic Cells (%) [6]: 40% and 39% | Population Normal (%) [6]: 98% and 94% | Population Pyknosed Nuclei (%) [6]: 8% and 15% | Population Tubulin-Different-Phenotype (%) [6]: 18% and 46%
